In ChEMBL document CHEMBL1122046, “Quaternary heterocyclylamino beta-lactams: a generic alternative to the classical acylamino side chain” (1982):
Values after ≈ are worked out from the molar mass of the structure shown.

How the values were obtained:
Assay type in all cases: functional
Escherichia coli = assay: MIC against aerobic organism Escherichia coli strain 2891
Summary of the method: (§1)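 Agar-dilution MIC in µg/mL against aerobic bacterial strains on tryptocase soy agar, with inoculum applied as spots. Most series used 10^5 cfu per spot, and a later series used 10^4 cfu per spot. In some tables, footnoted strains were instead tested on Mueller-Hinton or nutrient agar. β-Lactamase-producing strains are flagged.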

Klebsiella aerogenes = assay: Minimum inhibitory concentration against aerobic organism Enterobacter aerogenes strain 2906; summary of the method: as §1
Enterobacter cloacae = assay: Minimum inhibitory concentration against aerobic organism Enterobacter cloacae strain 2646; summary of the method: as §1
Klebsiella pneumoniae = assay: Minimum inhibitory concentration against aerobic organism Klebsiella pneumoniae strain 2882; summary of the method: as §1
Morganella morganii = assay: Minimum inhibitory concentration against aerobic organism Morganella morganii strain 2833; summary of the method: as §1
Pseudomonas aeruginosa = assay: Minimum inhibitory concentration against aerobic organism Pseudomonas aeruginosa strain 2835; summary of the method: as §1
Proteus mirabilis = assay: Minimum inhibitory concentration against aerobic organism Proteus mirabilis strain 2830; summary of the method: as §1
Proteus vulgaris = assay: Minimum inhibitory concentration against aerobic organism Proteus vulgaris strain 2829; summary of the method: as §1
[1] = Minimum inhibitory concentration against aerobic organism Salmonella schottmuelleri strain 2837; summary of the method: as §1
Serratia marcescens = assay: Minimum inhibitory concentration against aerobic organism Serratia marcescens strain 2852; summary of the method: as §1
Streptococcus pyogenes = assay: Minimum inhibitory concentration against aerobic organism Streptococcus pyogenes strain 3124; summary of the method: as §1
Staphylococcus aureus = assay: Minimum inhibitory concentration against aerobic organism Staphylococcus aureus strain 2868; summary of the method: as §1
Enterococcus faecalis = assay: Minimum inhibitory concentration against aerobic organism Streptococcus faecalis strain 2864; summary of the method: as §1
Shigella = assay: Minimum inhibitory concentration against aerobic organism Shigella species strain 2880; summary of the method: as §1
[2] = Escherichia coli, read-out: MIC
[3] = Klebsiella aerogenes, read-out: MIC
[4] = Enterobacter cloacae, read-out: MIC
[5] = Klebsiella pneumoniae, read-out: MIC
[6] = Morganella morganii, read-out: MIC
[7] = Proteus mirabilis, read-out: MIC
[8] = Proteus vulgaris, read-out: MIC
[9] = Serratia marcescens, read-out: MIC
[10] = Streptococcus pyogenes, read-out: MIC
[11] = Staphylococcus aureus, read-out: MIC

SMILES	MIC (Escherichia coli; [2]) [µg/mL]	MIC (Klebsiella aerogenes; [3]) [µg/mL]	MIC (Enterobacter cloacae; [4]) [µg/mL]	MIC (Klebsiella pneumoniae; [5]) [µg/mL]	MIC (Morganella morganii; [6]) [µg/mL]	MIC (Pseudomonas aeruginosa) [µg/mL]	MIC (Proteus mirabilis; [7]) [µg/mL]	MIC (Proteus vulgaris; [8]) [µg/mL]	MIC ([1]; Salmonella, read-out: MIC) [µg/mL]	MIC (Serratia marcescens; [9]) [µg/mL]	MIC (Streptococcus pyogenes; [10]) [µg/mL]	MIC (Staphylococcus aureus; [11]) [µg/mL]	MIC (Enterococcus faecalis) [µg/mL]	MIC (Shigella; Shigella, read-out: MIC) [µg/mL]	further results
Cn1nnnc1SCC1=C(C(=O)[O-])N2C(=O)C(Nc3cccc[n+]3C)C2SC1 (centres undefined)	64 (≈ 153 µM)	16 (≈ 38.1 µM)	> 128	128 (≈ 305 µM)	> 128	> 128	128 (≈ 305 µM)	0.5 (≈ 1.19 µM)	> 128	> 128	32 (≈ 76.3 µM)	> 128	> 128	32 (≈ 76.3 µM)	–
CC1(C)SC2C(Nc3cc[n+](Cc4ccccc4)cc3)C(=O)N2[C@H]1C(=O)[O-] (some centres undefined)	4 (≈ 10.4 µM)	–	4 (≈ 10.4 µM)	16 (≈ 41.7 µM)	–	–	–	–	0.125 (≈ 0.326 µM)	–	0.25 (≈ 0.652 µM)	64 (≈ 167 µM)	128 (≈ 334 µM)	0.25 (≈ 0.652 µM)	–
Cn1nnnc1SCC1=C(C(=O)[O-])N2C(=O)[C@@H](Nc3cc[n+](COCc4ccccc4)cc3)[C@H]2SC1	1 (≈ 1.9 µM)	128 (≈ 244 µM)	16 (≈ 30.4 µM)	2 (≈ 3.81 µM)	> 128	> 128	> 128	128 (≈ 244 µM)	1 (≈ 1.9 µM)	> 128	–	16 (≈ 30.4 µM)	> 128	1 (≈ 1.9 µM)	–
CC(=O)OCC1=C(C(=O)[O-])N2C(=O)[C@@H](Nc3cc[n+](COCC(Cl)(Cl)Cl)cc3)[C@H]2SC1	< 0.06	32 (≈ 62.6 µM)	0.125 (≈ 0.245 µM)	< 0.06	> 128	> 128	> 128	32 (≈ 62.6 µM)	< 0.06	> 128	–	8 (≈ 15.7 µM)	128 (≈ 251 µM)	< 0.06	–
CC1(C)SC2C(Nc3cc[n+](COCC(Cl)(Cl)Cl)cc3)C(=O)N2[C@H]1C(=O)[O-] (some centres undefined)	0.5 (≈ 1.1 µM)	–	0.5 (≈ 1.1 µM)	0.5 (≈ 1.1 µM)	–	–	–	–	< 0.06	–	–	> 128	128 (≈ 281 µM)	< 0.06	–
CC(=O)OCC1=C(C(=O)[O-])N2C(=O)[C@@H](Nc3cc[n+](Cc4ccccc4)cc3)[C@H]2SC1	0.5 (≈ 1.14 µM)	16 (≈ 36.4 µM)	4 (≈ 9.1 µM)	< 0.06	> 128	> 128	> 128	0.125 (≈ 0.284 µM)	< 0.06	> 128	–	4 (≈ 9.1 µM)	128 (≈ 291 µM)	< 0.06	–
O=C([O-])C1=CCS[C@@H]2[C@H](Nc3cc[n+](Cc4ccccc4)cc3)C(=O)N12	1 (≈ 2.72 µM)	64 (≈ 174 µM)	8 (≈ 21.8 µM)	< 0.06	> 128	128 (≈ 348 µM)	> 128	0.125 (≈ 0.34 µM)	< 0.06	> 128	–	16 (≈ 43.5 µM)	128 (≈ 348 µM)	< 0.06	–
Cn1nnnc1SCC1=C(C(=O)[O-])N2C(=O)[C@@H](Nc3cc[n+](C)cc3)[C@H]2SC1 (stereo in doubt; 15a)	–	–	–	–	–	–	–	–	–	–	–	–	–	–	MIC (Escherichia coli): 0.5 µg/mL (≈ 1.19 µM); MIC (Klebsiella aerogenes): 0.5 µg/mL (≈ 1.19 µM); MIC (Enterobacter cloacae): 1 µg/mL (≈ 2.38 µM); MIC (Klebsiella pneumoniae): 8 µg/mL (≈ 19.1 µM); MIC (Morganella morganii): 4 µg/mL (≈ 9.54 µM); MIC (Proteus mirabilis): 8 µg/mL (≈ 19.1 µM); MIC (Proteus vulgaris): 0.25 µg/mL (≈ 0.596 µM); MIC [1]: 8 µg/mL (≈ 19.1 µM); MIC (Serratia marcescens): 1 µg/mL (≈ 2.38 µM); MIC (Streptococcus pyogenes): 2 µg/mL (≈ 4.77 µM); MIC (Staphylococcus aureus): 64 µg/mL (≈ 153 µM); MIC (Shigella): 1 µg/mL (≈ 2.38 µM)
C[n+]1ccc(NC(C(=O)NC2C(=O)N3C2SC(C)(C)[C@@H]3C(=O)[O-])c2ccccc2)cc1 (some centres undefined)	> 100	–	> 100	> 100	–	–	–	–	6.25 (≈ 14.2 µM)	–	< 0.39	3.12 (≈ 7.08 µM)	12.5 (≈ 28.4 µM)	25 (≈ 56.8 µM)	–
C[n+]1ccccc1NC(C(=O)NC1C(=O)N2C1SC(C)(C)[C@@H]2C(=O)[O-])c1ccccc1 (some centres undefined)	> 100	–	> 100	> 100	–	–	–	–	12.5 (≈ 28.4 µM)	–	< 0.39	3.12 (≈ 7.08 µM)	12.5 (≈ 28.4 µM)	25 (≈ 56.8 µM)	–
